Experimental data from ChEMBL document CHEMBL5712907, “Inhibition of super enhancer downregulates the expression of KLF5 in basal-like breast cancers” (Int J Biol Sci, 2018).
The source made the active and inactive calls. The calls are words filed in the database; no cut-off is given here.

Legend:
HCC1806 [1] = experiment: Cytotoxicity against human HCC1806 cells assessed as reduction in cell viability at 10 to 10000 nM for 72 hrs by SRB assay; assay type: functional, cell-based; conditions: dose 10-10000 nM
Summary of the method: (§1)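 HCC1806 or HCC1937 cells grown in RPMI-1640 with 10 % FBS at 37 °C, 5 % CO2, then exposed to graded compound concentrations for 72 h. Viability read by sulforhodamine B staining, absorbance at 560 nm. Experimental triplicates, SD shown.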

HCC1937 [2] = experiment: Cytotoxicity against human HCC1937 cells assessed as reduction in cell viability at 10 to 10000 nM for 72 hrs by SRB assay; assay type: functional, cell-based; conditions: dose 10-10000 nM; summary of the method: as §1
HCC1806 [3] = experiment: Effect on KLF5 suppression in human HCC1806 cells at 50 to 200 nM for 24 hrs by immunoblotting analysis; assay type: functional, cell-based; conditions: dose 50-200 nM
Summary of the method: (§2)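 Cells in RPMI-1640/10 % FBS treated with compound for 24 h, lysed with protease inhibitor cocktail, and protein quantified. Equal protein run on SDS-PAGE and blotted to PVDF. Blocked in 5 % milk in PBS-0.2 % Tween-20, probed for KLF5, c-MYC and FGF2, with GAPDH as loading control. HRP secondary antibody, ECL detection.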

HCC1937 [4] = experiment: Effect on KLF5 suppression in human HCC1937 cells at 50 to 200 nM for 24 hrs by immunoblotting analysis; assay type: functional, cell-based; conditions: dose 50-200 nM; summary of the method: as §2
HCC1806 [5] = experiment: Effect on FGFPB suppression in human HCC1806 cells at 50 to 200 nM for 24 hrs by immunoblotting analysis; assay type: functional, cell-based; conditions: dose 50-200 nM
HCC1937 [6] = experiment: Effect on FGFPB suppression in human HCC1937 cells at 50 to 200 nM for 24 hrs by immunoblotting analysis; assay type: functional, cell-based; conditions: dose 50-200 nM
HCC1806 [7] = experiment: Effect on c-MYC suppression in human HCC1806 cells at 50 to 200 nM for 24 hrs by immunoblotting analysis; assay type: functional, cell-based; conditions: dose 50-200 nM; summary of the method: as §2
HCC1937 [8] = experiment: Effect on c-MYC suppression in human HCC1937 cells at 50 to 200 nM for 24 hrs by immunoblotting analysis; assay type: functional, cell-based; conditions: dose 50-200 nM; summary of the method: as §2
HCC1806 [9] = experiment: Potency index, ratio of test compound to (S)-tert-butyl 2-(4-(4-chlorophenyl)-2,3,9-trimethyl-6H-thieno[3,2-f] [1,2,4]triazolo[4,3-a] [1,4]diazepin-6-yl)acetate for effect on human HCC1806 cells assessed as reduction in KLF5 level at 0.1 to 3 uM for 24 hrs; assay type: functional; conditions: dose 0.1-3 µM
HCC1937 [10] = experiment: Potency index, ratio of test compound to (S)-tert-butyl 2-(4-(4-chlorophenyl)-2,3,9-trimethyl-6H-thieno[3,2-f] [1,2,4]triazolo[4,3-a] [1,4]diazepin-6-yl)acetate for effect on human HCC1937 cells assessed as reduction in KLF5 level at 0.1 to 3 uM for 24 hrs; assay type: functional; conditions: dose 0.1-3 µM
HCC1806 [11] = experiment: Potency index, ratio of test compound to (S)-tert-butyl 2-(4-(4-chlorophenyl)-2,3,9-trimethyl-6H-thieno[3,2-f] [1,2,4]triazolo[4,3-a] [1,4]diazepin-6-yl)acetate for effect on human HCC1806 cells assessed as reduction in c-MYC level at 0.1 to 3 uM for 24 hrs; assay type: functional; conditions: dose 0.1-3 µM
HCC1937 [12] = experiment: Potency index, ratio of test compound to (S)-tert-butyl 2-(4-(4-chlorophenyl)-2,3,9-trimethyl-6H-thieno[3,2-f] [1,2,4]triazolo[4,3-a] [1,4]diazepin-6-yl)acetate for effect on human HCC1937 cells assessed as reduction in c-MYC level at 0.1 to 3 uM for 24 hrs; assay type: functional; conditions: dose 0.1-3 µM
HCC1806 [13] = experiment: Induction of cell cycle arrest in human HCC1806 cells assessed as increase in accumulation of cells at G1 phase at 0.1 to 0.3 uM for 24 hrs by flow cytometric analysis; assay type: functional, cell-based; conditions: dose 0.1-0.3 µM
Summary of the method: (§3)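 Seeded cells were cultured overnight, then treated with compound for 24 h. Fixed in 70 % ethanol, treated with 40 µg/ml RNase A and stained with 10 µg/ml propidium iodide. Analysed by flow cytometry for G1, S and G2/M fractions. Experimental triplicates, SD shown.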

HCC1937 [14] = experiment: Induction of cell cycle arrest in human HCC1937 cells assessed as increase in accumulation of cells at G1 phase at 0.1 to 0.3 uM for 24 hrs by flow cytometric analysis; assay type: functional, cell-based; conditions: dose 0.1-0.3 µM; summary of the method: as §3
HCC1806 [15] = experiment: Induction of cell cycle arrest in human HCC1806 cells assessed as increase in accumulation of cells at G1 phase at 0.3 uM for 24 hrs by flow cytometric analysis; assay type: functional, cell-based; summary of the method: as §3
HCC1937 [16] = experiment: Induction of cell cycle arrest in human HCC1937 cells assessed as increase in accumulation of cells at G1 phase at 0.3 uM for 24 hrs by flow cytometric analysis; assay type: functional, cell-based; summary of the method: as §3
HCC1806 [17] = experiment: Inhibition of DNA synthesis in human HCC1806 cell at 0.1 to 0.3 uM measured for 24 hrs by Edu incorporation assay; assay type: functional, cell-based; conditions: dose 0.1-0.3 µM
Summary of the method: (§4)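 After 24 h treatment at different concentrations, cells were EdU-labelled with the Click-iT imaging kit, fixed and DNA-stained. Fluorescence micrographs were taken and five random fields counted per sample. Result given as % EdU-positive (EdU-positive/total cells). Experimental triplicates, SD shown.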

HCC1937 [18] = experiment: Inhibition of DNA synthesis in human HCC1937 cell at 0.1 to 0.3 uM measured for 24 hrs by Edu incorporation assay; assay type: functional, cell-based; conditions: dose 0.1-0.3 µM; summary of the method: as §4
HCC1806 [19] = experiment: Inhibition of cell growth in human HCC1806 cells infected with pCDH-3 Flag tagged KLF5 assessed as ectopic KLF5 expression at 0.01 to 10000 nM for 72 hrs by SRB assay; assay type: functional, cell-based; conditions: dose 0.01-10000 nM
Summary of the method: (§5)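 Cells infected with pCDH-3×Flag-KLF5 lentivirus, or vector control lentivirus, were plated and treated for 72 h. Inhibition rate measured by SRB assay. Experimental triplicates, SD shown.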

HCC1937 [20] = experiment: Inhibition of cell growth in human HCC1937 cells infected with pCDH-3 Flag tagged KLF5 assessed as ectopic KLF5 expression at 0.01 to 10000 nM for 72 hrs by SRB assay; assay type: functional, cell-based; conditions: dose 0.01-10000 nM; summary of the method: as §5
HCC1937 [21] = experiment: Effect on human HCC1937 cells assessed as reduction in KLF5 mRNA at 1 uM for 12 to 24 hrs by qPCR analysis; assay type: functional, cell-based; conditions: time 12-24 hrs
Summary of the method: (§6)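 HCC1806 or HCC1937 cells treated with 1 μM for 12 h or 24 h; KLF5 mRNA quantified by qPCR; experimental triplicates, SD, t-test.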

HCC1806 [22] = experiment: Effect on human HCC1806 cells assessed as reduction in KLF5 mRNA at 1 uM for 12 to 24 hrs by qPCR analysis; assay type: functional, cell-based; conditions: time 12-24 hrs; summary of the method: as §6
HCC1806 [23] = experiment: Downregulation of FGFBP in human HCC1806 cells treated at 1 to 3 uM for 24 hrs by immunoblotting analysis; assay type: functional, cell-based; conditions: dose 1-3 µM
Summary of the method: (§7)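 HCC1806 or HCC1937 cells (RPMI-1640, 10% FBS, 37 °C, 5% CO2) treated 24 h; lysed with protease inhibitors, protein assayed, equal amounts run on SDS-PAGE, blotted to PVDF, blocked in 5% milk/PBS-0.2% Tween-20, probed for KLF5, FGFBP, p21, c-MYC and GAPDH loading control; HRP secondary, ECL detection.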

HCC1937 [24] = experiment: Downregulation of FGFBP in human HCC1937 cells treated at 1 to 3 uM for 24 hrs by immunoblotting analysis; assay type: functional, cell-based; conditions: dose 1-3 µM; summary of the method: as §7
HCC1806 [25] = experiment: Upregulation of p21 in human HCC1806 cells treated at 1 to 3 uM for 24 hrs by immunoblotting analysis; assay type: functional, cell-based; conditions: dose 1-3 µM; summary of the method: as §7
HCC1937 [26] = experiment: Upregulation of p21 in human HCC1937 cells treated at 1 to 3 uM for 24 hrs by immunoblotting analysis; assay type: functional, cell-based; conditions: dose 1-3 µM; summary of the method: as §7
HCC1806 [27] = experiment: Downregulation of KLF5 in human HCC1806 cells treated at 1 uM by immunoblotting analysis; assay type: functional, cell-based; conditions: time 12-72 hrs, TDE = time-dependent effect
Summary of the method: (§8)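 Time course: HCC1806 or HCC1937 cells exposed to 1 μM for the indicated times, pellets collected at each time point and lysed with protease inhibitors; equal protein immunoblotted after SDS-PAGE/PVDF transfer for KLF5, GAPDH loading control, ECL detection.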

HCC1937 [28] = experiment: Downregulation of KLF5 in human HCC1937 cells treated at 1 uM by immunoblotting analysis; assay type: functional, cell-based; conditions: time 12-72 hrs, TDE = time-dependent effect; summary of the method: as §8
HCC1806 [29] = experiment: Induction of cell cycle arrest in human HCC1806 cells assessed as increase in accumulation of cells at G1 phase at 0.3 to 1 uM for 24 hrs by flow cytometric analysis; assay type: functional, cell-based; conditions: dose 0.3-1 µM
Summary of the method: (§9)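 HCC1806 or HCC1937 cells seeded, cultured overnight, treated 24 h; fixed in 70% ethanol, RNase A 40 µg/ml, propidium iodide 10 µg/ml; flow cytometry with G1, S and G2/M percentages; experimental triplicates, SD.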

HCC1806 [30] = experiment: Induction of cell cycle arrest in human HCC1806 cells assessed as decrease in accumulation of cells at S phase at 0.3 to 1 uM for 24 hrs by flow cytometric analysis; assay type: functional, cell-based; conditions: dose 0.3-1 µM; summary of the method: as §9
HCC1937 [31] = experiment: Induction of cell cycle arrest in human HCC1937 cells assessed as increase in accumulation of cells at G1 phase at 0.3 to 1 uM for 24 hrs by flow cytometric analysis; assay type: functional, cell-based; conditions: dose 0.3-1 µM; summary of the method: as §9
HCC1937 [32] = experiment: Induction of cell cycle arrest in human HCC1937 cells assessed as decrease in accumulation of cells at S phase at 0.3 to 1 uM for 24 hrs by flow cytometric analysis; assay type: functional, cell-based; conditions: dose 0.3-1 µM; summary of the method: as §9
HCC1806 [33] = experiment: Inhibition of cell growth in human HCC1806 cells infected with pCDH-3 Flag tagged KLF5 assessed as ectopic KLF5 expression at 100 to 10000 nM for 72 hrs by SRB assay; assay type: functional, cell-based; conditions: dose 100-10000 nM
Summary of the method: (§10)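 HCC1806 or HCC1937 cells infected with pCDH-3×Flag-KLF5 or empty pCDH vector lentivirus, plated in 96-well format and treated 72 h; inhibition rate by sulforhodamine B staining read at 560 nm; experimental triplicates, SD.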

HCC1937 [34] = experiment: Inhibition of cell growth in human HCC1937 cells infected with pCDH-3 Flag tagged KLF5 assessed as ectopic KLF5 expression at 100 to 10000 nM for 72 hrs by SRB assay; assay type: functional, cell-based; conditions: dose 100-10000 nM; summary of the method: as §10

SMILES: CN(C)C/C=C/C(=O)Nc1ccc(C(=O)Nc2cccc(Nc3ncc(Cl)c(-c4c[nH]c5ccccc45)n3)c2)cc1
- Activity (HCC1806 [1]): Active
- Activity (HCC1937 [2]): Active
- Activity (HCC1806 [3]): Active
- Activity (HCC1937 [4]): Active
- Activity (HCC1806 [5]): Active
- Activity (HCC1937 [6]): Active
- Activity (HCC1806 [7]): Active
- Activity (HCC1937 [8]): Active

SMILES: Cc1nnn(C)c1-c1cnc2c3c4cnn(C)c4ccc3n([C@H](c3ccccc3)C3CCOCC3)c2c1
- Activity (HCC1806 [1]): Active
- Activity (HCC1937 [2]): Active
- Ratio (HCC1806 [9]): ~10
- Ratio (HCC1937 [10]): ~10
- Ratio (HCC1806 [11]): ~10
- Ratio (HCC1937 [12]): ~10
- Activity (HCC1806 [13]): Active
- Activity (HCC1937 [14]): Active
- Activity (HCC1806 [15]): Active
- Activity (HCC1937 [16]): Active
- inhibition (HCC1806 [17]): Active
- inhibition (HCC1937 [18]): Active
- inhibition (HCC1806 [19]): Active
- inhibition (HCC1937 [20]): Active

SMILES: Cc1sc2c(c1C)C(c1ccc(Cl)cc1)=N[C@@H](CC(=O)OC(C)(C)C)c1nnc(C)n1-2
- Activity (HCC1937 [21]): Active
- Activity (HCC1806 [22]): Active
- Activity (HCC1806 [23]): Active
- Activity (HCC1937 [24]): Active
- Activity (HCC1806 [25]): Active
- Activity (HCC1937 [26]): Active
- Activity (HCC1806 [27]): Tde
- Activity (HCC1937 [28]): Tde
- Activity (HCC1806 [29]): Active
- Activity (HCC1806 [30]): Active
- Activity (HCC1937 [31]): Active
- Activity (HCC1937 [32]): Active
- inhibition (HCC1806 [33]): Active
- inhibition (HCC1937 [34]): Active
